Experimental data from ChEMBL document CHEMBL1765023, “Acetyl analogs of combretastatin A-4: synthesis and biological studies” (Bioorg Med Chem, 2011).
Values after ≈ are worked out from the molar mass of the structure shown.

How the values were obtained:
[1] = tested on: NCI-H460; assay: Growth inhibition of human NCI-H460 cells after 48 hrs by sulforhodamine B assay; assay type: functional; settings: NCI-H460, 48 h
Summary of the method: (§1)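 NCI 60 human cancer cell line screen run at the National Cancer Institute. Cells had 48 h continuous exposure, and proliferation was read by sulforhodamine B staining. GI50 (50% growth inhibition) was taken from dose–response curves.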

[2] = tested on: NCI-H522; assay: Growth inhibition of human NCI-H522 cells after 48 hrs by sulforhodamine B assay; assay type: functional; settings: NCI-H522, 48 h; summary of the method: as §1
[3] = tested on: COLO 205; assay: Growth inhibition of human COLO205 cells after 48 hrs by sulforhodamine B assay; assay type: functional; settings: COLO 205, 48 h; summary of the method: as §1
[4] = tested on: HCC 2998; assay: Growth inhibition of human HCC2998 cells after 48 hrs by sulforhodamine B assay; assay type: functional; settings: HCC 2998, 48 h; summary of the method: as §1
[5] = tested on: HCT-15; assay: Growth inhibition of human HCT15 cells after 48 hrs by sulforhodamine B assay; assay type: functional; settings: HCT-15, 48 h; summary of the method: as §1
[6] = tested on: HT-29; assay: Growth inhibition of human HT-29 cells after 48 hrs by sulforhodamine B assay; assay type: functional; settings: HT-29, 48 h; summary of the method: as §1
[7] = tested on: KM12; assay: Growth inhibition of human KM12 cells after 48 hrs by sulforhodamine B assay; assay type: functional; settings: KM12, 48 h; summary of the method: as §1
[8] = tested on: SW-620; assay: Growth inhibition of human SW620 cells after 48 hrs by sulforhodamine B assay; assay type: functional; settings: SW-620, 48 h
Summary of the method: (§2)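 Tested in the NCI 60 human cancer cell line panel. Cells were exposed continuously for 48 h and proliferation was read by sulforhodamine B staining. GI50 (concentration for 50% growth inhibition), TGI (total growth inhibition) and LC50 were taken from dose–response curves.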

[9] = tested on: SF-268; assay: Growth inhibition of human SF268 cells after 48 hrs by sulforhodamine B assay; assay type: functional; settings: SF-268, 48 h; summary of the method: as §1
[10] = tested on: SF-539; assay: Growth inhibition of human SF539 cells after 48 hrs by sulforhodamine B assay; assay type: functional; settings: SF-539, 48 h; summary of the method: as §1
[11] = tested on: SNB-19; assay: Growth inhibition of human SNB19 cells after 48 hrs by sulforhodamine B assay; assay type: functional; settings: SNB-19, 48 h; summary of the method: as §2
[12] = tested on: SNB-75; assay: Growth inhibition of human SNB75 cells after 48 hrs by sulforhodamine B assay; assay type: functional; settings: SNB-75, 48 h; summary of the method: as §2
[13] = tested on: LOX IMVI; assay: Growth inhibition of human LOXIMVI cells after 48 hrs by sulforhodamine B assay; assay type: functional; summary of the method: as §1
[14] = tested on: Malme-3M; assay: Growth inhibition of human MALME-3M cells after 48 hrs by sulforhodamine B assay; assay type: functional; settings: read-out: pTGI; summary of the method: as §1
[15] = tested on: M14; assay: Growth inhibition of human M14 cells after 48 hrs by sulforhodamine B assay; assay type: functional; settings: M14, 48 h; summary of the method: as §1
[16] = tested on: SK-MEL-28; assay: Growth inhibition of human SK-MEL-28 cells after 48 hrs by sulforhodamine B assay; assay type: functional; settings: SK-MEL-28, 48 h; summary of the method: as §1
[17] = tested on: IGROV-1; assay: Growth inhibition of human IGROV1 cells after 48 hrs by sulforhodamine B assay; assay type: functional; settings: IGROV-1, 48 h; summary of the method: as §1
[18] = tested on: OVCAR-8; assay: Growth inhibition of human OVCAR8 cells after 48 hrs by sulforhodamine B assay; assay type: functional; settings: OVCAR-8, 48 h; summary of the method: as §1
[19] = tested on: 786-0; assay: Growth inhibition of human 786-0 cells after 48 hrs by sulforhodamine B assay; assay type: functional; settings: 786-0, 48 h; summary of the method: as §1
[20] = tested on: RXF 393; assay: Growth inhibition of human RXF393 cells after 48 hrs by sulforhodamine B assay; assay type: functional; settings: RXF 393, 48 h; summary of the method: as §1
[21] = tested on: SN12C; assay: Growth inhibition of human SN12C cells after 48 hrs by sulforhodamine B assay; assay type: functional; summary of the method: as §2
[22] = tested on: TK-10; assay: Growth inhibition of human TK10 cells after 48 hrs by sulforhodamine B assay; assay type: functional; settings: TK-10, 48 h; summary of the method: as §2
[23] = tested on: UO-31; assay: Growth inhibition of human UO31 cells after 48 hrs by sulforhodamine B assay; assay type: functional; settings: UO-31, 48 h; summary of the method: as §2
[24] = tested on: DU-145; assay: Growth inhibition of human DU145 cells after 48 hrs by sulforhodamine B assay; assay type: functional; settings: DU-145, 48 h; summary of the method: as §1
[25] = Growth inhibition of human Hs 578T cells after 48 hrs by sulforhodamine B assay; assay type: functional; summary of the method: as §1
[26] = Ratio of EC50 for microtubule depolymerization in […] cells to IC50 for human MDA-MB-435 cells
[27] = tested on: Mus musculus; assay: Toxicity in DBA2 mouse assessed as change in color, weight and size in spleen at 75 mg/kg, ip QD administered on alternate days for 17 days measured on day 23 relative to control; assay type: organism-based; set-up: dose 75 mg/kg, route intraperitoneal; settings: in vivo, 408 h
Summary of the method: (§3)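 Healthy female DBA2 mice, 5–7 weeks old, five per group, received 75 mg/kg ip on days 1, 5, 9, 13 and 17. Vehicle was PET (PEG400/ethanol/Tween 80, 6:3:1), 5% glucose and DMSO, with final ethanol 15% and DMSO 10%. Controls received 100 µL vehicle. Body weight was measured every other day. At sacrifice on day 23, blood counts (hematocrit, WBC, granulocytes, platelets) and liver, kidney and spleen appearance and weight were assessed.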

[28] = tested on: Mus musculus; assay: Toxicity in DBA2 mouse assessed as change in hematocrit at 75 mg/kg, ip QD administered on alternate days for 17 days measured on day 23 relative to control; assay type: organism-based; set-up: dose 75 mg/kg, route intraperitoneal; settings: in vivo, 408 h; summary of the method: as §3
[29] = tested on: Mus musculus; assay: Toxicity in DBA2 mouse assessed as change in white blood count at 75 mg/kg, ip QD administered on alternate days for 17 days measured on day 23 relative to control; assay type: organism-based; set-up: dose 75 mg/kg, route intraperitoneal; settings: in vivo, 408 h; summary of the method: as §3
[30] = tested on: Mus musculus; assay: Toxicity in DBA2 mouse assessed as change in granulocyte count at 75 mg/kg, ip QD administered on alternate days for 17 days measured on day 23 relative to control; assay type: organism-based; set-up: dose 75 mg/kg, route intraperitoneal; settings: in vivo, 408 h; summary of the method: as §3
[31] = Solubility of the compound in water by multiscreen solubility; assay type: physicochemical
Summary of the method: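 Aqueous solubility was measured with a modified Multiscreen Solubility filter-plate protocol. The assay ceiling is 500 µM, and two independent experiments were run.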

[32] = tested on: L1210; assay: Cytotoxicity against mouse L1210 cells by MTT assay; assay type: functional, cell-based
[33] = tested on: CCRF-CEM; assay: Growth inhibition of human CCRF-CEM cells after 48 hrs by sulforhodamine B assay; assay type: functional; summary of the method: as §1
[34] = tested on: EKVX; assay: Growth inhibition of human EKVX cells after 48 hrs by sulforhodamine B assay; assay type: functional; summary of the method: as §1
[35] = tested on: NCI-H226; assay: Growth inhibition of human NCI-H226 cells after 48 hrs by sulforhodamine B assay; assay type: functional; settings: NCI-H226, 48 h; summary of the method: as §1

## COc1ccc(/C=C(/C(C)=O)c2cc(OC)c(OC)c(OC)c2)cc1O
[1]
  GI50: 263 nM
[1]; read-out: pTGI (converted)
  TGI: 1320 nM
[2]
  GI50: 135 nM
[2]; read-out: pTGI (converted)
  TGI: 537 nM
[3]
  GI50: 10700 nM
[3]; read-out: pTGI (converted)
  TGI: 37200 nM
[4]
  GI50: 1320 nM
[4]; read-out: pTGI (converted)
  TGI: 11500 nM
[5]
  GI50: 398 nM
[5]; read-out: pTGI
  TGI: > 100000 nM
[6]
  GI50: 3630 nM
[6]; read-out: pTGI (converted)
  TGI: 15500 nM
[7]
  GI50: 112 nM
[7]; read-out: pTGI (converted)
  TGI: 1950 nM
[8]
  GI50: 91.2 nM
[8]; read-out: pTGI (converted)
  TGI: 53700 nM
[9]
  GI50: 363 nM
[9]; read-out: pTGI (converted)
  TGI: 16600 nM
[10]
  GI50: 302 nM
[10]; read-out: pTGI
  TGI: > 100000 nM
[11]
  GI50: 676 nM
[11]; read-out: pTGI
  TGI: > 100000 nM
[12]
  GI50: 257 nM
[12]; read-out: pTGI
  TGI: > 100000 nM
[13]
  GI50: 417 nM
[13]; read-out: pTGI
  TGI: > 100000 nM
[14]
  TGI: > 100000 nM
[15]
  GI50: 209 nM
[15]; read-out: pTGI
  TGI: > 100000 nM
[16]
  GI50: 100000 nM
[16]; read-out: pTGI
  TGI: > 100000 nM
[17]
  GI50: 316 nM
[17]; read-out: pTGI
  TGI: > 100000 nM
[18]
  GI50: 372 nM
[18]; read-out: pTGI
  TGI: > 100000 nM
[19]
  GI50: 562 nM
[19]; read-out: pTGI (converted)
  TGI: 44700 nM
[20]
  GI50: 219 nM
[21]
  GI50: 776 nM
[21]; read-out: pTGI
  TGI: > 100000 nM
[22]
  GI50: 18200 nM
[22]; read-out: pTGI
  TGI: > 100000 nM
[23]
  GI50: 575 nM
[23]; read-out: pTGI
  TGI: > 100000 nM
[24]
  GI50: 257 nM
[24]; read-out: pTGI (converted)
  TGI: 813 nM
[25]
  GI50: 89.1 nM
[25]; read-out: pTGI (converted)
  TGI: 74100 nM
[26]
  Ratio: 10
[27]
  Activity: Non-toxic
[28]
  Activity: Non-toxic
[29]
  Activity: Non-toxic
[30]
  Activity: Non-toxic
[31]
  solubility: 456 µM (≈ 163 µg/mL)
[32]
  IC50: 450 nM
[33]
  GI50: 398 nM
[33]; read-out: pTGI
  TGI: > 100000 nM
[34]
  GI50: 5250 nM
[34]; read-out: pTGI
  TGI: > 100000 nM
[35]
  GI50: 1000 nM
[35]; read-out: pTGI
  TGI: > 100000 nM
